Converted amounts (≈) assume the structure as drawn.
What was measured:
[1] = Selectivity index, ratio of CC50 for human U937 cells to MIC for Candida Sp.; type: functional, U-937
Procedure, shortened: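 SI = CC50 from the 48 h U937 MTT assay divided by the mean MIC across all Candida species. That MIC comes from CLSI M27-A3 broth microdilution in RPMI 1640, 35 °C, read at 48 h.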

Nakaseomyces glabratus [2] = assay: Antifungal activity against Candida glabrata PMC 0805 after 48 hrs by M27-A3 CLSI method; type: functional; settings: PMC 0805, 48 h
Procedure, shortened: (§1)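 Broth microdilution in RPMI 1640, two-fold serial dilutions, final test range 0.125–64 µg mL-1 (fluconazole reference 0.0078–128 µg mL-1). Inoculum 1.0×10^3–1.5×10^3 cells mL-1 from yeasts grown 24 h at 35 °C on Sabouraud dextrose agar. Incubation 35 °C, read at 48 h. MIC = lowest concentration giving >50% turbidity decrease versus growth control. Run three times in triplicate. C. parapsilosis ATCC22019 served as QC.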

[3] = Cytotoxicity against human U937 cells after 48 hrs by MTT assay; type: cell-based, U-937
Procedure, shortened: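 U937 human monocytic cells, 2×10^4 per well, in phenol-red-free RPMI 1640 with 10% FBS, L-glutamine, penicillin and streptomycin. Exposed 48 h at 37 °C, 5% CO2, to compounds dissolved in DMSO at final 8–128 µg mL-1, at least five concentrations, each in three replicates. MTT added for 3–4 h, crystals dissolved, OD read at 570 nm. CC50 taken against DMSO-only control. Means ± SD from three independent experiments.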

Candida albicans [4] = assay: Antifungal activity against Candida albicans ATCC 76615 after 48 hrs by M27-A3 CLSI method; type: functional; settings: ATCC 76615, 48 h; procedure, shortened: as §1
Candida albicans [5] = assay: Antifungal activity against Candida albicans after 48 hrs by M27-A3 CLSI method; type: functional; procedure, shortened: as §1
Candida tropicalis [6] = assay: Antifungal activity against Candida tropicalis after 48 hrs by M27-A3 CLSI method; type: functional; procedure, shortened: as §1
Pichia kudriavzevii [7] = assay: Ratio MIC for fluconazole to compound for Candida krusei after 48 hrs by M27-A3 CLSI method; type: functional
Candida albicans [8] = assay: Antifungal activity against Candida albicans ATCC 3153 after 48 hrs by M27-A3 CLSI method; type: functional; settings: ATCC 3153, 48 h; procedure, shortened: as §1
Candida albicans [9] = assay: Antifungal activity against Candida albicans ATCC 24433 after 48 hrs by M27-A3 CLSI method; type: functional; procedure, shortened: as §1
Candida tropicalis [10] = assay: Antifungal activity against Candida tropicalis DSM11953 after 48 hrs by M27-A3 CLSI method
Candida parapsilosis [11] = assay: Antifungal activity against Candida parapsilosis after 48 hrs by M27-A3 CLSI method; type: functional; settings: Lodderomyces parapsilosis; procedure, shortened: as §1
Candida = assay: Antifungal activity against Candida sp. after 48 hrs by M27-A3 CLSI method; type: functional; procedure, shortened: as §1
Pichia kudriavzevii [12] = assay: Antifungal activity against Candida krusei PMC 0613 after 48 hrs by M27-A3 CLSI method; type: functional; procedure, shortened: as §1
Candida parapsilosis [13] = assay: Antifungal activity against Candida parapsilosis ATCC 22019 after 48 hrs by M27-A3 CLSI method; type: functional; settings: Lodderomyces parapsilosis, ATCC 22019, 48 h; procedure, shortened: as §1
Nakaseomyces glabratus [14] = assay: Antifungal activity against Candida glabrata after 48 hrs by M27-A3 CLSI method; type: functional; procedure, shortened: as §1
Pichia kudriavzevii [15] = assay: Antifungal activity against Candida krusei DSM 6128 after 48 hrs by M27-A3 CLSI method; type: functional; settings: DSM 6128, 48 h; procedure, shortened: as §1
Candida tropicalis [16] = assay: Antifungal activity against Candida tropicalis DSM 11953 after 48 hrs by M27-A3 CLSI method; type: functional; settings: DSM 11953, 48 h; procedure, shortened: as §1
Candida albicans [17] = assay: Antifungal activity against Candida albicans ATCC 10231 after 48 hrs by M27-A3 CLSI method; type: functional; settings: ATCC 10231, 48 h; procedure, shortened: as §1
Candida parapsilosis [18] = assay: Antifungal activity against Candida parapsilosis DSM 11224 after 48 hrs by M27-A3 CLSI method; type: functional; procedure, shortened: as §1
Pichia kudriavzevii [19] = assay: Antifungal activity against Candida krusei after 48 hrs by M27-A3 CLSI method; type: functional; procedure, shortened: as §1
Candida tropicalis [20] = assay: Antifungal activity against Candida tropicalis PMC 0910 after 48 hrs by M27-A3 CLSI method; type: functional; settings: PMC 0910, 48 h; procedure, shortened: as §1
Pichia kudriavzevii [21] = assay: Ratio MIC for fluconazole to compound for Candida krusei PMC0613 after 48 hrs by M27-A3 CLSI method
Pichia kudriavzevii [22] = assay: Ratio MIC for fluconazole to compound for Candida krusei PMC 0613 after 48 hrs by M27-A3 CLSI method; type: functional
[23] = Candida albicans, ATCC 24433, 48 h, read-out: MIC
[24] = Pichia kudriavzevii, PMC 0613, 48 h, read-out: MIC
[25] = Lodderomyces parapsilosis, DSM 11224, 48 h, read-out: MIC

Structure (SMILES) | MIC (Nakaseomyces glabratus [2]) [µg/mL] | MIC (Candida albicans [4]) [µg/mL] | MIC (Candida albicans [5]) [µg/mL] | MIC50 (Candida albicans [5]) [µg/mL] | MIC90 (Candida albicans [5]) [µg/mL] | MIC (Candida tropicalis [6]) [µg/mL] | Ratio (Pichia kudriavzevii [7]) | MIC (Candida albicans [8]) [µg/mL] | MIC (Candida albicans [9]) [µg/mL] | MIC (Candida tropicalis [10]) [µg/mL] | MIC (Candida parapsilosis [11]) [µg/mL] | MIC (Candida) [µg/mL] | MIC50 (Candida) [µg/mL] | MIC90 (Candida) [µg/mL] | MIC (Pichia kudriavzevii [12]) [µg/mL] | MIC (Candida parapsilosis [13]) [µg/mL] | MIC (Nakaseomyces glabratus [14]) [µg/mL] | MIC (Pichia kudriavzevii [15]) [µg/mL] | MIC (Candida tropicalis [16]) [µg/mL] | MIC (Candida parapsilosis [18]) [µg/mL] | other results
O=C(OC(Cn1ccnc1)c1ccccc1)c1ccc(-c2ccccc2)cc1 (racemic) | 4 (≈ 10.9 µM) | 4 (≈ 10.9 µM) | 3.7 (≈ 10 µM) | 1 (≈ 2.71 µM) | 8 (≈ 21.7 µM) | 0.5 (≈ 1.36 µM) | 5 | 0.25 (≈ 0.679 µM) | 0.37 (≈ 1 µM) | 0.58 (≈ 1.57 µM) | 0.7 (≈ 1.9 µM) | 2.1 (≈ 5.7 µM) | 0.5 (≈ 1.36 µM) | 4 (≈ 10.9 µM) | 0.67 (≈ 1.82 µM) | 2 (≈ 5.43 µM) | 4 (≈ 10.9 µM) | 2 (≈ 5.43 µM) | 0.25 (≈ 0.679 µM) | 0.33 (≈ 0.896 µM) | Selectivity Index [1]: >44.1; CC50 at 48 h [3]: > 128 µg/mL; MIC (Candida albicans [17]): 1 µg/mL (≈ 2.71 µM); MIC (Pichia kudriavzevii [19]): 4.7 µg/mL (≈ 12.8 µM)
O=C(OC(Cn1ccnc1)c1ccc(F)cc1)c1ccc(-c2ccccc2)cc1 (racemic) | 1 (≈ 2.59 µM) | 4 (≈ 10.4 µM) | 4.4 (≈ 11.4 µM) | 4 (≈ 10.4 µM) | 8 (≈ 20.7 µM) | 4.08 (≈ 10.6 µM) | 11 | 0.25 (≈ 0.647 µM) | 1.5 (≈ 3.88 µM) | 2.17 (≈ 5.62 µM) | 1.3 (≈ 3.36 µM) | 2.5 (≈ 6.47 µM) | 1 (≈ 2.59 µM) | 8 (≈ 20.7 µM) | 0.83 (≈ 2.15 µM) | 2 (≈ 5.18 µM) | 1 (≈ 2.59 µM) | 4 (≈ 10.4 µM) | 1 (≈ 2.59 µM) | 0.42 (≈ 1.09 µM) | Selectivity Index [1]: 12; CC50 at 48 h [3]: 41.5 µg/mL (≈ 107 µM); MIC (Candida albicans [17]): 8 µg/mL (≈ 20.7 µM); MIC (Pichia kudriavzevii [19]): 2.25 µg/mL (≈ 5.82 µM)
O=C(OC(Cn1ccnc1)c1ccc(Cl)cc1)c1ccc(-c2ccccc2)cc1 (racemic) | 1 (≈ 2.48 µM) | 4 (≈ 9.93 µM) | 1.7 (≈ 4.22 µM) | 1 (≈ 2.48 µM) | 4 (≈ 9.93 µM) | 0.89 (≈ 2.21 µM) | 7 | 0.125 (≈ 0.31 µM) | – | – | 1.05 (≈ 2.61 µM) | 1.9 (≈ 4.72 µM) | 1 (≈ 2.48 µM) | 4 (≈ 9.93 µM) | – | 1 (≈ 2.48 µM) | 1 (≈ 2.48 µM) | 4 (≈ 9.93 µM) | 0.125 (≈ 0.31 µM) | – | Selectivity Index [1]: 49.1; CC50 at 48 h [3]: 88.3 µg/mL (≈ 219 µM); MIC (Candida albicans [9]; [23]): 0.25 µg/mL (≈ 0.621 µM); MIC (Pichia kudriavzevii [12]; [24]): 1 µg/mL (≈ 2.48 µM); MIC (Candida tropicalis [20]): 1 µg/mL (≈ 2.48 µM); MIC (Candida albicans [17]): 1 µg/mL (≈ 2.48 µM); MIC (Candida parapsilosis [18]; [25]): 0.25 µg/mL (≈ 0.621 µM); MIC (Pichia kudriavzevii [19]): 3.7 µg/mL (≈ 9.18 µM)
O=C(OC(Cn1ccnc1)c1ccccc1)c1ccc(-c2ccccc2)cc1 (single isomer, unassigned; (+)) | – | – | – | – | – | – | – | – | 33.7 (≈ 91.5 µM) | 26.67 (≈ 72.4 µM) | – | – | – | – | 21.33 (≈ 57.9 µM) | – | – | – | – | 26.67 (≈ 72.4 µM) | –
O=C(OC(Cn1ccnc1)c1ccc(F)cc1)c1ccc(-c2ccccc2)cc1 (single isomer, unassigned; (+)) | – | – | – | – | – | – | – | – | 64 (≈ 166 µM) | 32 (≈ 82.8 µM) | – | – | – | – | 64 (≈ 166 µM) | – | – | – | – | 35.55 (≈ 92 µM) | –
O=C(OC(Cn1ccnc1)c1ccccc1)c1ccc(-c2ccccc2)cc1 (single isomer, unassigned; (-)) | – | – | – | – | – | – | 30 | – | 0.15 (≈ 0.407 µM) | 0.15 (≈ 0.407 µM) | – | – | – | – | 0.37 (≈ 1 µM) | – | – | – | – | 0.125 (≈ 0.339 µM) | Ratio (Pichia kudriavzevii [21]): 30; Ratio (Pichia kudriavzevii [22]): 30
O=C(OC(Cn1ccnc1)c1ccc(F)cc1)c1ccc(-c2ccccc2)cc1 (single isomer, unassigned; (-)) | – | – | – | – | – | – | 90 | – | 0.125 (≈ 0.323 µM) | 0.27 (≈ 0.699 µM) | – | – | – | – | 0.125 (≈ 0.323 µM) | – | – | – | – | 0.08 (≈ 0.207 µM) | Ratio (Pichia kudriavzevii [21]): 90; Ratio (Pichia kudriavzevii [22]): 90
OC(Cn1cncn1)(Cn1cncn1)c1ccc(F)cc1F [FLUCONAZOLE] | 0.5 (≈ 1.63 µM) | 0.25 (≈ 0.816 µM) | 4.9 (≈ 16 µM) | 1 (≈ 3.27 µM) | 16 (≈ 52.2 µM) | 3.25 (≈ 10.6 µM) | – | 16 (≈ 52.2 µM) | – | – | 1.6 (≈ 5.22 µM) | 7.9 (≈ 25.8 µM) | 2 (≈ 6.53 µM) | 16 (≈ 52.2 µM) | – | 2 (≈ 6.53 µM) | 0.87 (≈ 2.84 µM) | 16 (≈ 52.2 µM) | 1 (≈ 3.27 µM) | – | MIC (Candida albicans [9]; [23]): 1 µg/mL (≈ 3.27 µM); MIC (Pichia kudriavzevii [12]; [24]): 12 µg/mL (≈ 39.2 µM); MIC (Candida tropicalis [20]): 2.5 µg/mL (≈ 8.16 µM); MIC (Candida albicans [17]): 2 µg/mL (≈ 6.53 µM); MIC (Candida parapsilosis [18]; [25]): 1 µg/mL (≈ 3.27 µM); MIC (Pichia kudriavzevii [19]): 26 µg/mL (≈ 84.9 µM)

Reference: ChEMBL document CHEMBL1944618, “Synthesis and antifungal activity of a new series of 2-(1H-imidazol-1-yl)-1-phenylethanol derivatives” (Eur J Med Chem, 2012)
